# Assay results taken from ChEMBL document CHEMBL3244219, “Synthesis of [1-sarcosine, 8-O-methylserine]angiotensin II and 1-substituted analogues of [8-threonine]angiotensin II as antagonists of angiotensin II” (J Med Chem, 1977).
# Where a SMILES comes first, the peptide text is derived from it. [ ]: non-standard residue; d: D form. The star is where a group is joined. Guanidinoacetyl = N=C(N)NCC(=O)*; NMeI = CC[C@H](C)[C@H](NC)C(=O)O; Me2Gly = CN(C)CC(=O)*; Sar = CNCC(=O)O
# Tests used:
# Rattus norvegicus [1] = assay: Pressor activity in ganglion-blocked vagotomized rat assessed as rise in blood pressure at 250 ng/kg/min, iv administered as infusion measured after 3 mins relative to control; assay type: functional
# Method in brief: (§1)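 Vagotomized, ganglion-blocked rats were infused with the analogue. Rise in blood pressure (mmHg) was read at 3, 10 and 30 min of infusion. Values are mean ± error over several rats per analogue.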
# Rattus norvegicus [2] = assay: Pressor activity in ganglion-blocked vagotomized rat assessed as rise in blood pressure at 250 ng/kg/min, iv administered as infusion measured after 10 mins relative to control; assay type: functional; method in brief: as §1
# Rattus norvegicus [3] = assay: Pressor activity in ganglion-blocked vagotomized rat assessed as rise in blood pressure at 250 ng/kg/min, iv administered as infusion measured after 30 mins relative to control; assay type: functional; method in brief: as §1
# Rattus norvegicus [4] = assay: Pressor activity in ganglion-blocked vagotomized rat administered as bolus injection relative to [Asp1,Ile8]angiotension 2; assay type: functional
# Method in brief: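 Vagotomized, ganglion-blocked rats received a bolus injection of the analogue. Pressor activity is expressed as percent relative to [Asp¹,Ile⁸]angiotensin II, set at 100.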
# [5] = Antagonist activity at angiotensin 2 receptor in rabbit aortic strip assessed as inhibition of contractile activity; details: Oryctolagus cuniculus; read-out: pA2 (converted)
# Method in brief: (§2)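 Rabbit aortic strips; the antagonist opposes angiotensin II-induced contraction. pA₂ is the negative log molar antagonist concentration that reduces the effect of a doubled agonist concentration to that of a single one. It is derived as pA₂ = (log K₂)/n, where n is the slope of log(dose ratio − 1) vs. −log antagonist concentration and K₂ is the y-intercept.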
# Oryctolagus cuniculus = species: Oryctolagus cuniculus; assay: Binding affinity to angiotensin 2 receptor in rabbit aortic strip; method in brief: as §2
# Rattus norvegicus [6] = assay: Pressor activity in ganglion-blocked vagotomized rat assessed as angiotensin 2 ED20 at 250 ng/kg/min, iv administered as infusion measured during infusion
# Rattus norvegicus [7] = assay: Pressor activity in ganglion-blocked vagotomized rat assessed as rise in angiotensin 2 ED20 at 250 ng/kg/min, iv administered as infusion measured during infusion relative to untreated control
# Rattus norvegicus [8] = assay: Pressor activity in ganglion-blocked vagotomized rat assessed as rise in blood pressure at 250 ng/kg/min, iv administered as infusion measured after 3 mins relative to control
# Rattus norvegicus [9] = assay: Pressor activity in ganglion-blocked vagotomized rat assessed as rise in blood pressure at 250 ng/kg/min, iv administered as infusion measured after 10 mins relative to control
# Rattus norvegicus [10] = assay: Pressor activity in ganglion-blocked vagotomized rat assessed as rise in blood pressure at 250 ng/kg/min, iv administered as infusion measured after 30 mins relative to control
Molecule,log K (Oryctolagus cuniculus),Activity (Rattus norvegicus [1]) [mmHg],Activity (Rattus norvegicus [2]) [mmHg],Activity (Rattus norvegicus [3]) [mmHg],Ratio (Rattus norvegicus [4]),Kb [5] [µM],ED20 (Rattus norvegicus [6]) [ng],Ratio (Rattus norvegicus [7]),Activity (Rattus norvegicus [8]) [mmHg],Activity (Rattus norvegicus [9]) [mmHg],Activity (Rattus norvegicus [10]) [mmHg]
CC[C@H](C)[C@H](NC)C(=O)N[C@@H](CCCNC(=N)N)C(=O)N[C@H](C(=O)N[C@@H](Cc1ccc(O)cc1)C(=O)N[C@H](C(=O)N[C@@H](Cc1cnc[nH]1)C(=O)N1CCC[C@H]1C(=O)N[C@H](C(=O)O)[C@@H](C)O)[C@@H](C)CC)C(C)C (H-[NMeI]RVYIHPT-OH),2.48,–,–,–,0.12,0.0209,3.59,2.37,4.33,6.66,8.05
CC[C@H](C)[C@H](NC(=O)[C@H](Cc1ccc(O)cc1)NC(=O)[C@@H](NC(=O)[C@H](CCCN=C(N)N)NC(=O)CNC)C(C)C)C(=O)N[C@@H](Cc1c[nH]cn1)C(=O)N1CCC[C@H]1C(=O)N[C@H](C(=O)O)[C@@H](C)O (H-[Sar]RVYIHPT-OH),8.1,9.46,9.66,9.2,0.6,0.00162,44.55,26.9,–,–,–
H-RVYIHPT-OH,2.83,–,–,–,0.24,0.0295,3.01,1.47,0.5,1.5,4.5

# The next lines start with results.
log K (Oryctolagus cuniculus),Molecule,Activity (Rattus norvegicus [1]) [mmHg],Activity (Rattus norvegicus [2]) [mmHg],Activity (Rattus norvegicus [3]) [mmHg],Ratio (Rattus norvegicus [4]),Kb [5] [µM],ED20 (Rattus norvegicus [6]) [ng],Ratio (Rattus norvegicus [7]),Activity (Rattus norvegicus [8]) [mmHg],Activity (Rattus norvegicus [9]) [mmHg],Activity (Rattus norvegicus [10]) [mmHg]
8.39,CC[C@H](C)[C@H](NC(=O)[C@H](Cc1ccc(O)cc1)NC(=O)[C@@H](NC(=O)[C@H](CCCNC(=N)N)NC(=O)CNC)C(C)C)C(=O)N[C@@H](Cc1cnc[nH]1)C(=O)N1CCC[C@H]1C(=O)N[C@H](C(=O)O)[C@@H](C)OC,13.82,15.88,15.06,0.48,0.00174,95.26,62.52,–,–,–
5.58,CC[C@H](C)[C@H](NC(=O)[C@H](Cc1ccc(O)cc1)NC(=O)[C@@H](NC(=O)[C@H](CCCNC(=N)N)NC(=O)CNC)C(C)C)C(=O)N[C@@H](Cc1cnc[nH]1)C(=O)N1CCC[C@H]1C(=O)N[C@@H](COC)C(=O)O,15.66,16.16,11.16,0.49,0.000219,37,24.04,–,–,–
2.12,CC[C@H](C)[C@H](NC(=O)[C@H](Cc1ccc(O)cc1)NC(=O)[C@@H](NC(=O)[C@H](CCCNC(=N)N)NC(=O)CNC(=N)N)C(C)C)C(=O)N[C@@H](Cc1cnc[nH]1)C(=O)N1CCC[C@H]1C(=O)N[C@H](C(=O)O)[C@@H](C)O (Guanidinoacetyl-RVYIHPT-OH),–,–,–,0.15,0.0589,1.14,1.02,0.5,0.75,3.5
2.83,CC[C@H](C)[C@H](NC(=O)[C@H](Cc1ccc(O)cc1)NC(=O)[C@@H](NC(=O)[C@H](CCCNC(=N)N)NC(=O)CN(C)C)C(C)C)C(=O)N[C@@H](Cc1cnc[nH]1)C(=O)N1CCC[C@H]1C(=O)N[C@H](C(=O)O)[C@@H](C)O (Me2Gly-RVYIHPT-OH),7.5,12.57,11.71,0.38,0.0295,7.7,4.49,–,–,–
